ChEMBL document CHEMBL1143898, “Synthesis and study of antiviral and anti-radical properties of aminophenol derivatives” (Bioorg Med Chem Lett, 2008)
Activity calls are given as the source filed them.

What was measured:
Human alphaherpesvirus 1 = test: Antiviral activity against HSV1-induced cytopathic effect in human rhabdomyosarcoma cells assessed as suppression of viral replication; format: functional, organism-based
How it was run: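 HSV-1 infected human rhabdomyosarcoma (RD) cell culture; cytopathic effect based method. Compound predissolved in 10% ethanol, then twofold dilutions made in maintenance medium 199. Criterion: reduction of virus titer relative to untreated infected control; concentrations suppressing virus replication by 50% and 90% calculated (EC50, EC90).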

[1] = Cytotoxicity against human rhabdomyosarcoma cells assessed as maximum non-toxic concentrations after 72 hrs; format: functional
How it was run: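 Non-infected RD cell cultures exposed to compound for 72 h; maximum non-toxic concentration determined.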

[2] = system: Peritoneal macrophage cell; test: Inhibition of zymosan-stimulated ROS production in rat peritoneal macrophages; format: functional, cell-based
How it was run: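 ROS generation measured by luminol-dependent chemiluminescence with and without compound; EC50 and EC90 taken as concentrations lowering luminescence intensity by 50% and 90%.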

| Compound | EC50 (Human alphaherpesvirus 1) [µM] | EC90 (Human alphaherpesvirus 1) [µM] | Activity [1] [µM] | EC50 [2] [µM] | Activity [2] |
| --- | --- | --- | --- | --- | --- |
| COc1c(NC(C)=O)cc(C(C)(C)C)cc1C(C)(C)C | 798 | 1960 | 1444 | – | – |
| CC(C)(C)c1cc(Nc2ccccc2)c(O)c(C(C)(C)C)c1 | 23 | 169 | 336.7 | 9.8 | – |
| CCCC(=O)Nc1cc(C(C)(C)C)cc(C(C)(C)C)c1O | 8.6 | 14.1 | 686.2 | – | inactive |
| CC(=O)Nc1cc(C(C)(C)C)cc(C(C)(C)C)c1O | 8.5 | 14.8 | 379.7 | – | inactive |
| CCC(=O)Nc1cc(C(C)(C)C)cc(C(C)(C)C)c1O | 38.2 | 64.5 | 720.9 | – | inactive |
| CC(C)(C)c1cc(N)c(O)c(C(C)(C)C)c1 | 87.3 | 288 | 113.2 | 0.06 | – |
| COc1c(Nc2ccccc2)cc(C(C)(C)C)cc1C(C)(C)C | 255 | 624 | 722 | – | inactive |
